According to ChEMBL document CHEMBL3779871, “4,5-Diarylisoxazol-3-carboxylic acids: A new class of leukotriene biosynthesis inhibitors potentially targeting 5-lipoxygenase-activating protein (FLAP)” (Eur J Med Chem, 2016):

How the values were obtained:
[1] = target: T1, Arachidonate 5-lipoxygenase-activating protein (Homo sapiens, UniProt P20292); assay: Inhibition of FLAP in Ca+2 ionophore A23187 stimulated human neutrophils assessed as 5-LO product formation preincubated for 15 mins measured after 10 mins by RP-HPLC analysis
T1 sequence (P20292 whole entry): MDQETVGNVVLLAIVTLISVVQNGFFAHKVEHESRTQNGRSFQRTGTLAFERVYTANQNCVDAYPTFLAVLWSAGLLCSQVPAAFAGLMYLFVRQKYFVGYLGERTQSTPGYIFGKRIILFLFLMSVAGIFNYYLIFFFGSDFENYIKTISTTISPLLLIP

[2] = Acute cytotoxicity against human neutrophils assessed as cell viability measured for 30 mins by trypan blue exclusion method; assay type: cell-based; settings: neutrophil, 0.5 h
Method in brief: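 Neutrophils isolated from healthy donor blood by dextran sedimentation and Nycoprep centrifugation, then resuspended in PBS pH 7.4 with 1 mg/ml glucose and 1 mM CaCl₂. Cells were kept 30 min at 37 °C with compound, and cell integrity was read by trypan blue exclusion on an automated counter.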

[3] = target: T2, Arachidonate 5-lipoxygenase-activating protein (Homo sapiens) (UniProt P20292); assay: Inhibition of FLAP in Ca+2 ionophore A23187 stimulated human neutrophils assessed as remaining 5-LO activity preincubated for 15 mins at 10 uM measured after 10 mins by RP-HPLC analysis
T2 sequence (whole entry): T1 sequence (P20292 whole entry)

[4] = target: T3, Polyunsaturated fatty acid 5-lipoxygenase (Homo sapiens, UniProt P09917); assay: Inhibition of recombinant human 5-LO expressed in Escherichia coli BL21 assessed as 5-LO product formation preincubated for 15 mins followed by addition of arachidonic acid as substrate measured after 10 mins by RP-HPLC analysis
T3 sequence (P09917 whole entry): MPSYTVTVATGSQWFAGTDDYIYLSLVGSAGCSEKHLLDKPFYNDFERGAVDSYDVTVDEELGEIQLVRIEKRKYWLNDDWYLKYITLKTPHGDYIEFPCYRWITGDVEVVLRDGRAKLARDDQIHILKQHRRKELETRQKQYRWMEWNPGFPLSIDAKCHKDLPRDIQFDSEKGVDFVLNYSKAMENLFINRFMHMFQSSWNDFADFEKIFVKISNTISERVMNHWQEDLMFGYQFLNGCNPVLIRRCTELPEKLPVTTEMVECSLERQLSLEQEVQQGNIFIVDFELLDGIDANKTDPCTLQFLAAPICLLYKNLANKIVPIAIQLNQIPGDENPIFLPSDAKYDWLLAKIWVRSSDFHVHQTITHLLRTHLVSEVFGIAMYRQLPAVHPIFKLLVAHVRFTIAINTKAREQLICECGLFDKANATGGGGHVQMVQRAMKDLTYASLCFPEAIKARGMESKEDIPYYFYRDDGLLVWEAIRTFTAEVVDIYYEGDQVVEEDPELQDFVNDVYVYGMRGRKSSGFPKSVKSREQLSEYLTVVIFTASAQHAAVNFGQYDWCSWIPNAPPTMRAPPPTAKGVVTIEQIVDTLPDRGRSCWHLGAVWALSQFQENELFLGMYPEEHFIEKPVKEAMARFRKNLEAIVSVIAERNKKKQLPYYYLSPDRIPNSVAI
Method in brief: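 Semi-purified 5-LO was diluted in ice-cold PBS with 1 mM EDTA and 1 mM ATP, then held 15 min at 4 °C with compound or 0.1% DMSO. After a 30 s prewarm at 37 °C, 2 mM CaCl₂ plus 20 arachidonic acid were added for 10 min at 37 °C. The reaction was stopped with methanol, and LTB₄ all-trans isomers plus 5-H(P)ETE were read by RP-HPLC. IC₅₀ is n = 3–4 in duplicates.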

Compound | IC50 [1] [nM] | Activity [2] | Activity [3] [%] | IC50 [4] [nM]
O=C(O)c1noc(-c2ccc(OCc3nc4ccccc4s3)cc2)c1-c1ccc(Cl)cc1 | 240 | Non-toxic | 2 | > 10000
CCOC(=O)c1noc(-c2ccc(OCc3ccc(C)cc3)cc2)c1-c1ccc(Cl)cc1 | – | Non-toxic | 61.4 | –
N#Cc1cccc(COc2ccc(-c3onc(C(=O)O)c3-c3ccc(Cl)cc3)cc2)c1 | 4100 | Non-toxic | 6.9 | –
COc1cc(OCc2ccccc2C)ccc1-c1onc(C)c1-c1ccc(Cl)cc1 | – | Non-toxic | 81.3 | –
CCOC(=O)c1noc(-c2ccc(OCc3ccccc3C)cc2)c1-c1ccc(Cl)cc1 | > 10000 | Non-toxic | 71.9 | –
O=C(O)c1noc(-c2ccc(OCc3ccccc3C(F)(F)F)cc2)c1-c1ccc(Cl)cc1 | 770 | Non-toxic | 5.5 | –
Cc1ccccc1COc1ccc(-c2onc(C(=O)O)c2-c2ccc(Cl)cc2)cc1 | 1700 | Non-toxic | 13.1 | –
Cc1ccc(COc2ccc(-c3onc(C(=O)O)c3-c3ccc(Cl)cc3)cc2)cc1 | 1400 | Non-toxic | 15.7 | –
O=C(O)c1noc(-c2ccc(OCc3ccc4ccccc4n3)cc2)c1-c1ccc(Cl)cc1 | 240 | Non-toxic | 2.7 | –
CC(c1cc2ccccc2s1)N(O)C(N)=O (stereo not drawn) [ZILEUTON] | – | Non-toxic | 6.7 | –
CCOC(=O)c1noc(-c2ccc(OCc3cccc(F)c3)cc2)c1-c1ccc(Cl)cc1 | – | Non-toxic | 55.3 | –
Cc1ccccc1COc1ccc(-c2onc(C)c2-c2ccc(Cl)cc2)c(O)c1 | – | Non-toxic | 3 | –
O=C(O)c1noc(-c2ccc(OCc3ccccn3)cc2)c1-c1ccc(Cl)cc1 | 4100 | Non-toxic | 8.4 | –
O=C(O)c1noc(-c2ccc(OCc3cccc(F)c3)cc2)c1-c1ccc(Cl)cc1 | 1300 | Non-toxic | 19.6 | –
O=C(O)c1noc(-c2ccc(OCc3ccccc3Cl)cc2)c1-c1ccc(Cl)cc1 | 1200 | Non-toxic | 5.1 | –
Cc1ccccc1COc1ccc(-c2onc(C)c2-c2ccc(Cl)cc2)cc1 | – | Non-toxic | 102 | –
